Laboratory results published in ChEMBL document CHEMBL1671716, “Antimicrobial susceptibility patterns for recent clinical isolates of anaerobic bacteria in South Korea” (2010).
≈ marks a conversion by molar mass, not a printed value.

Columns and labels:
[1] = test system: Bacteroides thetaiotaomicron; assay: Antimicrobial activity against Bacteroides thetaiotaomicron assessed as percent susceptible isolates after 48 hrs by agar dilution method; type: functional
Clostridium perfringens [2] = assay: Antimicrobial activity against Clostridium perfringens assessed as percent susceptible isolates after 48 hrs by agar dilution method; type: functional
Parvimonas micra [3] = assay: Antimicrobial activity against Peptostreptococcus micros after 48 hrs by agar dilution method; type: functional
In short: (§1)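 CLSI agar dilution (M11-A7); inoculum 10^5 CFU applied by replicator; plates incubated anaerobically 48 h at 37°C. For piperacillin-tazobactam, tazobactam held constant at 4 μg/ml.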

[4] = test system: Bifidobacterium adolescentis; assay: Antimicrobial activity against Bifidobacterium adolescentis assessed as percent resistant isolates after 48 hrs by agar dilution method; type: functional
In short: (§2)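 CLSI agar dilution on recent Korean clinical anaerobe isolates. Inoculum 10^5 CFU per spot by replicator. Plates incubated in an anaerobic chamber at 37°C for 48 h. For piperacillin plus tazobactam, tazobactam was held constant at 4 μg/ml. Resistance and susceptibility rates derived from MICs.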

Bifidobacterium sp. [5] = assay: Antimicrobial activity against Bifidobacterium sp. assessed as percent susceptible isolates after 48 hrs by agar dilution method; type: functional; in short: as §1
Actinomyces naeslundii = assay: Antimicrobial activity against Actinomyces naeslundii assessed as percent susceptible isolates after 48 hrs by agar dilution method; type: functional
Eubacterium sp. [6] = assay: Antimicrobial activity against Eubacterium sp. assessed as percent resistant isolates after 48 hrs by agar dilution method; type: functional; in short: as §2
[7] = test system: Peptostreptococcus anaerobius; assay: Antimicrobial activity against Peptostreptococcus anaerobius after 48 hrs by agar dilution method; type: functional; in short: as §1
Phocaeicola vulgatus = assay: Antimicrobial activity against Bacteroides vulgatus assessed as percent susceptible isolates after 48 hrs by agar dilution method; type: functional
Bacteroides ovatus [8] = assay: Antimicrobial activity against Bacteroides ovatus after 48 hrs by agar dilution method; type: functional
In short: (§3)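 MICs on clinical anaerobe isolates by the CLSI agar dilution method. Inoculum of 10^5 CFU applied with a Steers replicator. Plates incubated 48 h at 37°C in an anaerobic chamber.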

Bacteroides caccae [9] = assay: Antimicrobial activity against Bacteroides caccae assessed as percent susceptible isolates after 48 hrs by agar dilution method; type: functional
[10] = test system: Peptoniphilus asaccharolyticus; assay: Antimicrobial activity against Peptoniphilus asaccharolyticus after 48 hrs by agar dilution method; type: functional; in short: as §1
[11] = test system: Bacteroides thetaiotaomicron; assay: Antimicrobial activity against Bacteroides thetaiotaomicron assessed as percent resistant isolates after 48 hrs by agar dilution method; type: functional; in short: as §2
Fusobacterium varium = assay: Antimicrobial activity against Fusobacterium varium after 48 hrs by agar dilution method; type: functional; in short: as §1
Bifidobacterium sp. [12] = assay: Antimicrobial activity against Bifidobacterium sp. assessed as percent resistant isolates after 48 hrs by agar dilution method; type: functional; in short: as §2
Actinomyces israelii [13] = assay: Antimicrobial activity against Actinomyces israelii after 48 hrs by agar dilution method; type: functional; in short: as §3
[14] = test system: Bifidobacterium adolescentis; assay: Antimicrobial activity against Bifidobacterium adolescentis assessed as percent susceptible isolates after 48 hrs by agar dilution method; type: functional
Bacteroides ovatus [15] = assay: Antimicrobial activity against Bacteroides ovatus assessed as percent resistant isolates after 48 hrs by agar dilution method; type: functional; in short: as §2
Clostridioides difficile [16] = assay: Antimicrobial activity against Clostridium difficile assessed as percent resistant isolates after 48 hrs by agar dilution method; type: functional
Schaalia odontolytica = assay: Antimicrobial activity against Actinomyces odontolyticus assessed as percent resistant isolates after 48 hrs by agar dilution method; type: functional; in short: as §2
Clostridium perfringens [17] = assay: Antimicrobial activity against Clostridium perfringens after 48 hrs by agar dilution method; type: functional
Eggerthella lenta [18] = assay: Antimicrobial activity against Eubacterium lentum after 48 hrs by agar dilution method; type: functional; in short: as §1
Eubacterium sp. [19] = assay: Antimicrobial activity against Eubacterium sp. after 48 hrs by agar dilution method; type: functional; in short: as §1
Schaalia meyeri [20] = assay: Antimicrobial activity against Actinomyces meyeri assessed as percent resistant isolates after 48 hrs by agar dilution method; type: functional; in short: as §2
Anaerococcus prevotii [21] = assay: Antimicrobial activity against Anaerococcus prevotii after 48 hrs by agar dilution method; type: functional; in short: as §3
Hoylesella oralis [22] = assay: Antimicrobial activity against Prevotella oralis assessed as percent resistant isolates after 48 hrs by agar dilution method; type: functional; in short: as §2
[23] = test system: Peptostreptococcus anaerobius; assay: Antimicrobial activity against Peptostreptococcus anaerobius assessed as percent susceptible isolates after 48 hrs by agar dilution method; type: functional; in short: as §2
Bifidobacterium sp. [24] = assay: Antimicrobial activity against Bifidobacterium sp. after 48 hrs by agar dilution method; type: functional; in short: as §3
Eggerthella lenta [25] = assay: Antimicrobial activity against Eubacterium lentum assessed as percent susceptible isolates after 48 hrs by agar dilution method; type: functional; in short: as §1
Fusobacterium nucleatum = assay: Antimicrobial activity against Fusobacterium nucleatum after 48 hrs by agar dilution method; type: functional; in short: as §1
Prevotella intermedia [26] = assay: Antimicrobial activity against Prevotella intermedia after 48 hrs by agar dilution method; type: functional; in short: as §1
Clostridioides difficile [27] = assay: Antimicrobial activity against Clostridium difficile after 48 hrs by agar dilution method; type: functional
Prevotella bivia [28] = assay: Antimicrobial activity against Prevotella bivia assessed as percent resistant isolates after 48 hrs by agar dilution method; type: functional; in short: as §2
Prevotella buccae [29] = assay: Antimicrobial activity against Prevotella buccae assessed as percent susceptible isolates after 48 hrs by agar dilution method; type: functional, Segatella buccae; in short: as §1
Bacteroides caccae [30] = assay: Antimicrobial activity against Bacteroides caccae after 48 hrs by agar dilution method; type: functional; in short: as §3
Parvimonas micra [31] = assay: Antimicrobial activity against Peptostreptococcus micros assessed as percent susceptible isolates after 48 hrs by agar dilution method; type: functional; in short: as §2
Prevotella bivia [32] = assay: Antimicrobial activity against Prevotella bivia assessed as percent susceptible isolates after 48 hrs by agar dilution method; type: functional; in short: as §1
Actinomyces israelii [33] = assay: Antimicrobial activity against Actinomyces israelii assessed as percent resistant isolates after 48 hrs by agar dilution method; type: functional; in short: as §2
Bacteroides fragilis = assay: Antimicrobial activity against Bacteroides fragilis assessed as percent resistant isolates after 48 hrs by agar dilution method; type: functional; in short: as §2
Finegoldia magna = assay: Antimicrobial activity against Finegoldia magna after 48 hrs by agar dilution method; type: functional; in short: as §1
Schaalia meyeri [34] = assay: Antimicrobial activity against Actinomyces meyeri assessed as percent susceptible isolates after 48 hrs by agar dilution method; type: functional
Anaerococcus prevotii [35] = assay: Antimicrobial activity against Anaerococcus prevotii assessed as percent resistant isolates after 48 hrs by agar dilution method; type: functional; in short: as §2
Actinomyces israelii [36] = assay: Antimicrobial activity against Actinomyces israelii assessed as percent susceptible isolates after 48 hrs by agar dilution method; type: functional
[37] = test system: Parabacteroides distasonis; assay: Antimicrobial activity against Bacteroides distasonis after 48 hrs by agar dilution method; type: functional; in short: as §3
Prevotella intermedia [38] = assay: Antimicrobial activity against Prevotella intermedia assessed as percent susceptible isolates after 48 hrs by agar dilution method; type: functional; in short: as §1
Hoylesella oralis [39] = assay: Antimicrobial activity against Prevotella oralis assessed as percent susceptible isolates after 48 hrs by agar dilution method; type: functional
In short: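 CLSI agar dilution MIC testing of clinical isolates. 10^5 CFU spotted by replicator, plates incubated 48 h at 37°C in an anaerobic chamber. Susceptibility rates derived from the MICs.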

Prevotella buccae [40] = assay: Antimicrobial activity against Prevotella buccae after 48 hrs by agar dilution method; type: functional; settings: Segatella buccae; in short: as §1

CO[C@@]1(NC(=O)Cc2cccs2)C(=O)N2C(C(=O)O)=C(COC(N)=O)CS[C@@H]21 [CEFOXITIN]
Activity [1]: 25%
Activity (Clostridium perfringens [2]): 100%
MIC50 (Parvimonas micra [3]): 1 µg/mL (≈ 2.34 µM)
MIC90 (Parvimonas micra [3]): 16 µg/mL (≈ 37.4 µM)
Activity [4]: 0%
Activity (Bifidobacterium sp. [5]): 92%
Activity (Actinomyces naeslundii): 92%
Activity (Eubacterium sp. [6]): 0%
MIC50 [7]: 1 µg/mL (≈ 2.34 µM)
MIC90 [7]: 16 µg/mL (≈ 37.4 µM)
Activity (Phocaeicola vulgatus): 25%
MIC50 (Bacteroides ovatus [8]): 32 µg/mL (≈ 74.9 µM)
MIC90 (Bacteroides ovatus [8]): 32 µg/mL (≈ 74.9 µM)
Activity (Bacteroides caccae [9]): 25%
MIC50 [10]: ≤ 0.06 µg/mL
MIC90 [10]: 0.5 µg/mL (≈ 1.17 µM)
Activity [11]: 7%
MIC (Fusobacterium varium): 0.06 µg/mL (≈ 0.14 µM)
Activity (Bifidobacterium sp. [12]): 0%
MIC50 (Actinomyces israelii [13]): 2 µg/mL (≈ 4.68 µM)
MIC90 (Actinomyces israelii [13]): 16 µg/mL (≈ 37.4 µM)
Activity [14]: 92%
Activity (Bacteroides ovatus [15]): 7%
Activity (Clostridioides difficile [16]): 100%
Activity (Schaalia odontolytica): 0%
MIC50 (Clostridium perfringens [17]): 1 µg/mL (≈ 2.34 µM)
MIC90 (Clostridium perfringens [17]): 2 µg/mL (≈ 4.68 µM)
MIC50 (Eggerthella lenta [18]): 2 µg/mL (≈ 4.68 µM)
MIC90 (Eggerthella lenta [18]): 16 µg/mL (≈ 37.4 µM)
MIC50 (Eubacterium sp. [19]): 2 µg/mL (≈ 4.68 µM)
MIC90 (Eubacterium sp. [19]): 16 µg/mL (≈ 37.4 µM)
Activity (Schaalia meyeri [20]): 0%
MIC50 (Anaerococcus prevotii [21]): 0.5 µg/mL (≈ 1.17 µM)
MIC90 (Anaerococcus prevotii [21]): 1 µg/mL (≈ 2.34 µM)
Activity (Hoylesella oralis [22]): 0%
Activity [23]: 100%
MIC50 (Bifidobacterium sp. [24]): 2 µg/mL (≈ 4.68 µM)
MIC90 (Bifidobacterium sp. [24]): 16 µg/mL (≈ 37.4 µM)
Activity (Eggerthella lenta [25]): 92%
MIC (Fusobacterium nucleatum): 0.06 µg/mL (≈ 0.14 µM)
MIC50 (Prevotella intermedia [26]): 2 µg/mL (≈ 4.68 µM)
MIC90 (Prevotella intermedia [26]): 4 µg/mL (≈ 9.36 µM)
MIC (Clostridioides difficile [27]): 64 µg/mL (≈ 150 µM)
MIC50 (Clostridioides difficile [27]): 64 µg/mL (≈ 150 µM)
MIC90 (Clostridioides difficile [27]): > 128 µg/mL
Activity (Prevotella bivia [28]): 0%
Activity (Prevotella buccae [29]): 89%
MIC50 (Bacteroides caccae [30]): 32 µg/mL (≈ 74.9 µM)
MIC90 (Bacteroides caccae [30]): 32 µg/mL (≈ 74.9 µM)
Activity (Parvimonas micra [31]): 0%
Activity (Prevotella bivia [32]): 89%
Activity (Actinomyces israelii [33]): 0%
Activity (Bacteroides fragilis): 5%
MIC50 (Finegoldia magna): 0.5 µg/mL (≈ 1.17 µM)
MIC90 (Finegoldia magna): 1 µg/mL (≈ 2.34 µM)
Activity (Schaalia meyeri [34]): 92%
Activity (Anaerococcus prevotii [35]): 0%
Activity (Actinomyces israelii [36]): 92%
MIC50 [37]: 32 µg/mL (≈ 74.9 µM)
MIC90 [37]: 32 µg/mL (≈ 74.9 µM)
Activity (Prevotella intermedia [38]): 100%
Activity (Hoylesella oralis [39]): 89%
MIC50 (Prevotella buccae [40]): 1 µg/mL (≈ 2.34 µM)
MIC90 (Prevotella buccae [40]): 32 µg/mL (≈ 74.9 µM)
